# Experimental data: ChEMBL document CHEMBL1649392, “Synthesis of substituted 3-amino-N-phenyl-1H-indazole-1-carboxamides endowed with antiproliferative activity” (Eur J Med Chem, 2011)
# Assays:
# Type in all cases: functional
# [1] = tested on: A549; assay: Antiproliferative activity against human A549 cells after 48 hrs by sulforhodamine B assay; conditions: A549, 48 h
# How it was run: (§1)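 NCI 60-cell-line panel covering nine cancer types (leukemia, non-small cell lung, colon, CNS, melanoma, ovarian, renal, prostate, breast). Compounds were first tested at a single dose, then in a five-dose screen (series starting 0.01, 0.1 …) if they met NCI threshold criteria. Reported per line: GI50 (molar concentration inhibiting 50% net growth), TGI (total growth inhibition) and LC50 (50% net cell death).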
# [2] = tested on: Malme-3M; assay: Antiproliferative activity against human MALME-3M cells after 48 hrs by sulforhodamine B assay; how it was run: as §1
# [3] = tested on: SW-620; assay: Antiproliferative activity against human SW620 cells after 48 hrs by sulforhodamine B assay; conditions: SW-620, 48 h
# How it was run: (§2)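 NCI 60-cell-line panel screen: single dose 10 µM first, then 5-dose testing (0.01, 0.1, … molar series). For each line, GI50 is the molar concentration giving 50% inhibition of net cell growth, TGI gives total inhibition of net growth, and LC50 gives 50% net cell death. Method follows the NCI DTP protocol.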
# [4] = tested on: SNB-75; assay: Antiproliferative activity against human SNB75 cells after 48 hrs by sulforhodamine B assay; conditions: SNB-75, 48 h; how it was run: as §1
# [5] = tested on: 786-0; assay: Antiproliferative activity against human 786-0 cells after 48 hrs by sulforhodamine B assay; conditions: 786-0, 48 h; how it was run: as §1
# [6] = tested on: MOLT-4; assay: Antiproliferative activity against human MOLT4 cells after 48 hrs by sulforhodamine B assay; conditions: MOLT-4, 48 h, read-out: LC50 (the source's name); how it was run: as §1
# [7] = Antiproliferative activity against human Hs 578T cells after 48 hrs by sulforhodamine B assay; how it was run: as §1
# [8] = tested on: NCI-H322M; assay: Antiproliferative activity against human NCI-H322M cells after 48 hrs by sulforhodamine B assay; how it was run: as §1
# [9] = tested on: OVCAR-8; assay: Antiproliferative activity against human OVCAR8 cells after 48 hrs by sulforhodamine B assay; conditions: OVCAR-8, 48 h; how it was run: as §1
# [10] = tested on: SK-OV-3; assay: Antiproliferative activity against human SKOV3 cells after 48 hrs by sulforhodamine B assay; conditions: SK-OV-3, 48 h; how it was run: as §1
# [11] = tested on: HCT-15; assay: Antiproliferative activity against human HCT15 cells after 48 hrs by sulforhodamine B assay; conditions: HCT-15, 48 h; how it was run: as §1
# [12] = tested on: K562; assay: Antiproliferative activity against human K562 cells after 48 hrs by sulforhodamine B assay; conditions: K562, 48 h; how it was run: as §1
# [13] = tested on: SK-MEL-28; assay: Antiproliferative activity against human SK-MEL-28 cells after 48 hrs by sulforhodamine B assay; conditions: SK-MEL-28, 48 h; how it was run: as §1
# [14] = tested on: PC-3; assay: Antiproliferative activity against human PC3 cells after 48 hrs by sulforhodamine B assay; conditions: PC-3, 48 h; how it was run: as §1
# [15] = tested on: OVCAR-3; assay: Antiproliferative activity against human OVCAR3 cells after 48 hrs by sulforhodamine B assay; conditions: OVCAR-3, 48 h; how it was run: as §1
# [16] = tested on: KM12; assay: Antiproliferative activity against human KM12 cells after 48 hrs by sulforhodamine B assay; conditions: KM12, 48 h; how it was run: as §1
# [17] = tested on: MDA-MB-231; assay: Antiproliferative activity against human MDA-MB-231 cells after 48 hrs by sulforhodamine B assay; conditions: MDA-MB-231, 48 h, read-out: LC50 (the source's name); how it was run: as §1
# [18] = tested on: UACC-62; assay: Antiproliferative activity against human UACC62 cells after 48 hrs by sulforhodamine B assay; conditions: UACC-62, 48 h; how it was run: as §2
# [19] = tested on: NCI-H23; assay: Antiproliferative activity against human NCI-H23 cells after 48 hrs by sulforhodamine B assay; conditions: NCI-H23, 48 h; how it was run: as §1
# [20] = tested on: NCI-H226; assay: Antiproliferative activity against human NCI-H226 cells after 48 hrs by sulforhodamine B assay; conditions: NCI-H226, 48 h; how it was run: as §1
# [21] = tested on: SF-268; assay: Antiproliferative activity against human SF268 cells after 48 hrs by sulforhodamine B assay; conditions: SF-268, 48 h; how it was run: as §1
# [22] = tested on: U-251; assay: Antiproliferative activity against human U251 cells after 48 hrs by sulforhodamine B assay; conditions: U-251, 48 h; how it was run: as §2
# [23] = tested on: EKVX; assay: Antiproliferative activity against human EKVX cells after 48 hrs by sulforhodamine B assay; how it was run: as §1
# [24] = tested on: NCI-H522; assay: Antiproliferative activity against human NCI-H522 cells after 48 hrs by sulforhodamine B assay; conditions: NCI-H522, 48 h; how it was run: as §1
# [25] = tested on: A498; assay: Antiproliferative activity against human A498 cells after 48 hrs by sulforhodamine B assay; conditions: A498, 48 h; how it was run: as §1
# [26] = tested on: T47D; assay: Antiproliferative activity against human T47D cells after 48 hrs by sulforhodamine B assay; how it was run: as §2
# [27] = tested on: SK-MEL-2; assay: Antiproliferative activity against human SK-MEL-2 cells after 48 hrs by sulforhodamine B assay; conditions: SK-MEL-2, 48 h; how it was run: as §1
# [28] = tested on: HOP-92; assay: Antiproliferative activity against human HOP92 cells after 48 hrs by sulforhodamine B assay; conditions: HOP-92, 48 h; how it was run: as §1
# [29] = tested on: COLO 205; assay: Antiproliferative activity against human COLO205 cells after 48 hrs by sulforhodamine B assay; conditions: COLO 205, 48 h; how it was run: as §1
# [30] = tested on: SF-295; assay: Antiproliferative activity against human SF295 cells after 48 hrs by sulforhodamine B assay; conditions: SF-295, 48 h; how it was run: as §1
# [31] = tested on: OVCAR-4; assay: Antiproliferative activity against human OVCAR4 cells after 48 hrs by sulforhodamine B assay; conditions: OVCAR-4, 48 h; how it was run: as §1
# [32] = read-out: LC50 (the source's name)
compound,measurement,setting,value
Nc1nn(C(=O)Nc2ccc(Cc3ccccc3)cc2)c2ccccc12,TGI,[1],48.6 µM
same,CC50,[1]; [32],> 100 µM
same,LC50 (concentration causing 50% net cell death),[2],> 100 µM
same,TGI,[2],64.1 µM
same,TGI,[3],41.5 µM
same,CC50,[3]; [32],> 100 µM
same,GI50,[4],17 µM
same,LC50 (concentration causing 50% net cell death),[4],> 100 µM
same,TGI,[4],47.4 µM
same,TGI,[5],26.2 µM
same,CC50,[5]; [32],92.7 µM
same,CC50,[6],> 100 µM
same,TGI,[7],71.8 µM
same,CC50,[7]; [32],> 100 µM
same,TGI,[8],> 100 µM
same,CC50,[8]; [32],> 100 µM
same,TGI,[9],63.9 µM
same,CC50,[9]; [32],> 100 µM
same,TGI,[10],> 100 µM
same,CC50,[10]; [32],> 100 µM
same,LC50 (concentration causing 50% net cell death),[11],> 100 µM
same,TGI,[11],> 100 µM
same,GI50,[12],1.2 µM
same,LC50 (concentration causing 50% net cell death),[12],> 100 µM
same,TGI,[13],> 100 µM
same,CC50,[13]; [32],> 100 µM
same,TGI,[14],51.1 µM
same,CC50,[14]; [32],> 100 µM
same,TGI,[15],63.1 µM
same,CC50,[15]; [32],> 100 µM
same,TGI,[16],> 100 µM
same,CC50,[16]; [32],> 100 µM
same,CC50,[17],> 100 µM
same,TGI,[18],> 100 µM
same,CC50,[18]; [32],> 100 µM
same,TGI,[19],83.5 µM
same,CC50,[19]; [32],> 100 µM
same,TGI,[20],58.2 µM
same,CC50,[20]; [32],> 100 µM
same,TGI,[21],32.3 µM
same,CC50,[21]; [32],> 100 µM
same,LC50 (concentration giving 50% net cell death),[22],65.9 µM
same,TGI,[22],30.2 µM
same,TGI,[23],92 µM
same,CC50,[23]; [32],> 100 µM
same,GI50,[24],2.9 µM
same,LC50 (concentration causing 50% net cell death),[24],> 100 µM
same,TGI,[24],> 100 µM
same,TGI,[25],31.5 µM
same,CC50,[25]; [32],59.6 µM
same,LC50 (concentration giving 50% net cell death),[26],> 100 µM
same,TGI,[26],> 100 µM
same,TGI,[27],> 100 µM
same,CC50,[27]; [32],> 100 µM
same,LC50,[28],> 100 µM
same,TGI,[28],42.6 µM
same,LC50 (concentration causing 50% net cell death),[29],> 100 µM
same,TGI,[29],37.7 µM
same,GI50,[30],0.53 µM
same,LC50,[30],> 100 µM
same,TGI,[30],> 100 µM
same,TGI,[31],40.4 µM
same,CC50,[31]; [32],> 100 µM
